This is a sample that favours compounds with a hit; in the whole collection about 3.5% have one here.
RGS4 inh – human RGS4 inhibition | P49798 | HEK293 M3R/RGS4 inducible, Fluo-4 calcium flux; active compounds read high; triggered by carbachol at its EC20 | B-score at 10 µM | hit rate 0.45% among 310,000 | AID 463165;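 active = B-score, a plate-corrected calcium signal, over three deviations above library mean, with baseline fluorescence within five deviations of library mean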;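 note: RGS4 expression induced by doxycycline in cells with stable M3 receptor; B-score is computed from the integrated fluorescence ratio over baseline after carbachol; higher B-score means a larger calcium signal and so more RGS4 inhibition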
Target sequence (P49798 whole entry, looked up): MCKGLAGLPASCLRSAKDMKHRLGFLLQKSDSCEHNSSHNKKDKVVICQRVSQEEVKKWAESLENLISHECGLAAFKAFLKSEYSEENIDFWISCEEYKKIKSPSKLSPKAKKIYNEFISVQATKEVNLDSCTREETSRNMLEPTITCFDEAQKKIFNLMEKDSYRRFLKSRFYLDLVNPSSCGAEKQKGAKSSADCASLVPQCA
MrgX1 agonist – agonists of human MrgX1 receptor. hit rate 0.44% among 310,000. Q96LB2. MrgX1-HEK293 cells, Fluo-4 calcium fluorescence, agonist mode; active compounds read high. AID 588627. B-score at 10 µM;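 active = calcium response B-score plate-corrected fluorescence ratio at least 3 library SD, with starting fluorescence B-score inside 5 SD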
Target sequence (Q96LB2 whole entry, looked up): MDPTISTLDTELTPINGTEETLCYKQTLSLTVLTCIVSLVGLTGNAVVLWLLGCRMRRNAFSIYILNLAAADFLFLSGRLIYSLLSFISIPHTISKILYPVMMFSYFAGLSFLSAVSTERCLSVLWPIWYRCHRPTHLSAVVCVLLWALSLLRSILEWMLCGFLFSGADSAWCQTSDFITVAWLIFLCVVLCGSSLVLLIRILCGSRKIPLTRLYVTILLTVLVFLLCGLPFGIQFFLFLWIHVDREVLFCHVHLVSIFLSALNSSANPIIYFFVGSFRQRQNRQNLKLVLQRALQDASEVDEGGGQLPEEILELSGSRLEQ
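Material – MrgX1-expressing HEK293 cells · Input – 15,000 cells seeded per well · Dosing – compound as first of three additions · Times – overnight seeding, then 1 h dark dye loading · Measured by – kinetic Fluo-4 NW fluorescence of intracellular calcium · Read-out – B-scored fluorescence response ratio · Benchmarks – positive and negative control wells on each plate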
MrgX1 antag – antagonists of human MrgX1 receptor; AID 588676; MRGX1-HEK293 calcium flux, Fluo-4, BAM8-22 antagonism; active compounds read low; hit rate 1.3% among 310,000; B-score at 10 µM; Q96LB2;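 active = calcium-response B-score plate-corrected more than 3 library SD below zero, starting fluorescence within 5 deviations, no agonist response on first addition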;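 note: peak minus trough fluorescence over baseline after final BAM8-22 challenge near maximal dose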
MrgX1 allo act – allosterically activates human MrgX1 receptor signaling | Q96LB2 | MrgX1-HEK293, Fluo-4 calcium flux, FDSS; active compounds read high | B-score at 10 µM | hit rate 0.63% among 310,000;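 active = plate-corrected calcium response at least 3 library SD above typical, normal starting fluorescence, not activating the receptor alone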;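 note: compound read alongside a low EC10 to EC30 dose of BAM8-22 agonist; peak minus trough fluorescence over baseline measured at the second addition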
RGS4 pot – potentiators or activators of RGS4; HEK293 M3R/inducible RGS4, carbachol calcium flux Fluo4; active compounds read low; B-score at 10 µM; hit rate 0.92% among 310,000; AID 463111;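 active = B-score of the integrated calcium signal more than 4 SD below the library mean, with starting fluorescence not abnormally high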;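 note: negative B-score means reduced calcium response which marks RGS4 activation or potentiation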
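Assay system: HEK293 FlpIn-TREx cells, stable M3R, doxycycline-inducible RGS4 / Probe or stimulus: carbachol, ECmax concentration / Times: overnight RGS4 induction, 30 min dye load 37 °C, 20 min compound RT / Signal: kinetic calcium fluorescence imaging with Fluo4-AM dye, 2 µM / Measure: Agonist-evoked peak-minus-minimum fluorescence over baseline, integrated ratio, B score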
RGS4 inh valid – validation of RGS4 inhibitors. shares compounds with RGS4 inh. HEK293 M3R/RGS4, carbachol calcium Fluo-4 fluorescence; carbachol added at its EC20; 0 = buffer wells, 100 = carbachol control. calcium response, % at 10 µM. hit rate 65% among 1,700. AID 492999;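 active = duplicate-averaged calcium response above the buffer-only control mean plus 5 SD of those controls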;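 note: integrated fluorescence ratio F max minus min over baseline F0; higher response in RGS4-induced cells means RGS4 inhibition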
RGS4 uninduced – non-induced cell nonspecific activity of RGS4 inhibitors; shares compounds with RGS4 inh; HEK293 M3R non-induced, carbachol calcium Fluo-4; submaximal (EC20) carbachol stimulus; buffer wells 0%, carbachol control wells 100%; activity (percent), % at 10 µM; hit rate 20% among 1,900; call rule not given here;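 note: RGS4 induction absent so cells express M3R without RGS4; higher means more calcium signal and flags a non-specific hit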
RGS4 inh ctr2 – second counter-screen for RGS4 inhibitors: non-induced cells without carbachol | shares compounds with RGS4 inh | HEK293 M3R/RGS4 non-induced, Fluo-4 calcium, no carbachol; normalised: buffer wells 0%, carbachol wells 100% | calcium response (agonist-mode artifact), % at 10 µM | hit rate 22% among 1,900 | AID 493001;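 active = duplicate-averaged calcium rise in uninduced cells above buffer wells' mean plus 5 SD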
A number is an active result; 0 = inactive; - = no result given.

SMILES	RGS4 inh	MrgX1 agonist	MrgX1 antag	MrgX1 allo act	RGS4 pot	RGS4 inh valid	RGS4 uninduced	RGS4 inh ctr2
CC1CCC2C(=O)N(c3ccc(C(=O)Oc4cccc5cccnc45)cc3)C(=O)C2C1 (stereo not given)	5.2	0	0	0	0	25%	0	0
Cc1ccccc1Oc1nnc(-c2cccs2)c2ccccc12	0	-	-	-	0	-	-	-
CCC(c1nnnn1Cc1ccco1)N(Cc1cc2cc(C)cc(C)c2[nH]c1=O)CC1CCCO1 (stereo not given)	5.81	0	0	0	0	0	0	0
CCCSc1nc(C)c(CC(=O)O)c(=O)[nH]1	0	0	0	0	0	-	-	-
Cc1ccc(OCC(=O)Nc2cccc(S(=O)(=O)N3CCCCCC3)c2)c([N+](=O)[O-])n1	0	0	0	0	0	-	-	-
NC(=O)N/N=C/c1c(Sc2nnnn2-c2ccccc2)nc2ccccn2c1=O	12	0	0	0	0	11%	0	0
Cc1ccc(C(=O)OCC(=O)N(C)C2CCS(=O)(=O)C2)cc1S(=O)(=O)N1CCCCC1 (stereo not given)	0	0	0	0	0	-	-	-
Cc1cccc(NC(=O)CCN2C(=O)c3ccccc3S2(=O)=O)c1C	0	0	0	0	0	-	-	-
O=C(CSc1cccc[n+]1[O-])Nc1cc2c(cc1Cl)C(=O)c1ccccc1C2=O	11.5	0	0	0	0	65.0%	0	0
O=C(CC1C(=O)NCCN1C(=O)Nc1ccccc1)Nc1cccc(Cl)c1 (stereo not given)	0	0	0	0	0	0	0	0
CC(=O)Nc1cccc(NC(=O)CSc2ncc(C(=O)Nc3ccc(F)cc3)c(=O)n2C)c1	0	0	0	0	0	0	0	0
CCOC(=O)CN1C(=O)N[C@@H](CCc2ccccc2)C(C(C)=O)=C1C	0	0	0	0	0	-	-	-
CC(C)(C)C1CCc2nc(NC(=O)Cc3cn4ccsc4n3)sc2C1 (stereo not given)	7.12	0	0	0	0	16.0%	0	0
O=C1NN(c2ccccc2)C(=O)/C1=C/c1ccc(Sc2cccc3ccccc23)o1	12	0	0	0	0	0	0	0
Cc1ccc(SCC(=O)Nc2ccccc2C(=O)O)cc1	0	0	0	0	0	-	-	-
CC(C)(C)N(Cc1ccccc1)C(=O)CSc1nc2ccccc2c(=O)[nH]1	0	0	0	0	0	-	-	-
COc1ccc(-n2c(CCC(=O)O)ccc2-c2ccc(F)cc2)c(OC)c1	0	0	0	0	0	-	-	-
COc1ccc(Nc2nc(N)nc(CSc3nnc(C)s3)n2)cc1	0	0	0	0	0	0	0	0
NC(=O)CC(NC(=O)Cc1ccc(Br)cc1)c1ccc(NC2CCCC2)c([N+](=O)[O-])c1 (stereo not given)	0	0	0	0	0	0	0	0
COc1ccc(C2C3=C(CCCC3=O)NC3=C2C(=O)c2ccccc23)cc1 (stereo not given)	11	0	0	0	0	0	0	0
CC1CCCN(Cc2c(O)ccc3c(=O)c(-c4nc5ccccc5s4)c(N)oc23)C1 (stereo not given)	5.05	0	0	0	0	16.0%	0	0
CC(C)=CCc1c(O)cc2c(=O)c3ccc(O)cc3oc2c1O	10.7	0	0	0	0	9.0%	0	0
Cc1ccc(S(=O)(=O)NCCc2ccccc2)cc1	0	0	0	0	0	-	-	-
CCc1nnc(NC(=O)CSc2nccn2-c2cccc(C)c2)s1	0	0	0	0	0	-	-	-
COC(=O)c1sccc1NC(=O)c1cc(-c2cc(C)ccc2C)nc2ccccc12	0	0	0	0	0	-	-	-
SMILES	RGS4 inh	MrgX1 agonist	MrgX1 antag	MrgX1 allo act	RGS4 pot	RGS4 inh valid	RGS4 uninduced	RGS4 inh ctr2
Cc1cc(C)nc(S/C=C/C(=O)c2ccccc2F)n1	5.8	0	0	0	0	5.0%	0	0
Fc1ccc2c(c1)/C(=N/Nc1ccccn1)CCS2	12	0	0	0	0	14%	0	0
O=Cc1cccn1Cc1ccccc1[N+](=O)[O-]	0	0	0	0	0	-	-	-
CCn1c2ccccc2c2cc(/C=N/NC(=O)c3ccc(O)cc3)ccc21	0	0	-6.3	0	0	-	0	0
NNc1nc(Nc2ccccc2)nc(N2CCCCC2)n1	0	0	0	0	0	0	0	0
CCOC(=O)CSc1nnc(CNC(=O)c2ccc([N+](=O)[O-])cc2)n1C	0	0	0	0	0	-	-	-
Cc1ccc(C2C=C(c3ccccc3OC(F)F)Nc3ncnn32)cc1 (stereo not given)	0	0	0	0	0	-	-	-
O=C(C1=C(O)/C(=C/c2ccc(O)cc2)CCC1)C(F)(F)F	5.2	0	0	0	0	0	0	0
O=C(/C=C/c1cccnc1)c1ccc(O)cc1	5.2	0	0	0	0	15%	0	0
CCc1ccc(-c2cc(C(=O)N/N=C/c3c[nH]c4ccccc34)[nH]n2)cc1	4.9	0	0	0	0	0	0	0
O=C(CN1C(=O)CCC1=O)Nc1nc(-c2ccc3ccccc3c2)cs1	8	0	0	0	0	5.0%	0	0
CCCn1c(=O)c2[nH]c(-c3ccc(OCC(=O)Nc4ccc(C#N)cc4)cc3)nc2n(CCC)c1=O	-	0	0	0	-	-	-	-
S=C(NCCN1CCOCC1)N1CCN(c2cccc(Cl)c2)CC1	0	0	0	0	0	-	-	-
CCOC(=O)c1ccc(-n2c(CCC(=O)O)ccc2-c2cccs2)cc1	0	0	0	0	0	-	-	-
O=C(CCCN1CCOCC1)c1ccc2c(c1)OCCO2	0	0	0	0	0	0	0	0
CCCCOc1ccc(C(O)C(CN2CCOCC2)c2ccccc2)cc1 (stereo not given)	0	0	0	0	0	-	-	-
CCCC[C@@H]1C[C@H]1[C@@H](NC(=O)c1ccccc1)c1ccccc1C(F)(F)F	0	0	0	0	0	-	-	-
O=C1ON=C(c2ccccc2)/C1=C/c1ccccc1	0	0	0	0	0	0	0	0
O=C(CC1C(=O)NCCN1C(=O)Nc1ccccc1)Nc1cc(Cl)cc(Cl)c1 (stereo not given)	6.1	0	0	0	0	23%	0	0
CCOC(=O)c1c(C)[nH]c(C(=O)N2CCC(C(=O)OCC)CC2)c1C	0	0	0	0	0	-	-	-
CCOC(=O)[C@@H]1[C@H]2COc3ccccc3[C@@H]2N2C(=O)N(c3ccc(C)cc3)C(=O)[C@]12C	0	0	0	0	0	-	0	0
COc1cc(C(CC(=O)O)n2cnnn2)ccc1OC(C)C (stereo not given)	0	0	0	0	0	-	-	-
